According to ChEMBL document CHEMBL1821693, “A novel 3-arylethynyl-substituted pyrido[2,3,-b]pyrazine derivatives and pharmacophore model as Wnt2/β-catenin pathway inhibitors in non-small-cell lung cancer cell lines” (Bioorg Med Chem, 2011):
Calls of active or inactive are those of the source. The rule behind the calls is not given here.

Experiments:
A549 [1] = assay: Cytotoxicity against human A549 cells expressing Wnt2 after 24 to 72 hrs by MTS assay; assay type: functional, cell-based
Procedure, shortened: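 Wnt2-overexpressing A549 cells (stable pUSEampWnt2, G418 selection) in RPMI-1640 with 10% FBS. Seeded at 8 × 10^3 cells/well and allowed ~24 h to attach. Exposed to a range of concentrations. Viability measured 24 h after treatment by MTS (30 min at 37 °C, A490); IC50 derived.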

[2] = Inhibition of Wnt2/beta-catenin signaling pathway in human A549 cells assessed as inhibition of Tcf/Lef transcriptional activity after 24 hrs by dual luciferase reporter gene assay; assay type: cell-based; details: A549, 24 h
Procedure, shortened: (§1)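 A549/Wnt2 cells co-transfected by lipofection with pSuper-Topflash (eight TCF sites driving firefly luciferase) or mutant pSuperFopflash, plus pRL-TK renilla for normalization. Compounds added at 37 °C for 24 h. Lysates read by dual-luciferase assay. Firefly/renilla ratio reported as mean ± SEM of triplicates, relative to non-treated cells.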

A549 [3] = assay: Inhibition of total beta-catenin expression in human A549 whole cell extract at cytotoxicity IC50 by Western blot analysis; assay type: functional, cell-based
A549 [4] = assay: Inhibition of nucleus beta-catenin expression in human A549 cells at cytotoxicity IC50 by Western blot analysis; assay type: functional, cell-based
A549 [5] = assay: Inhibition of cytosolic beta-catenin expression in human A549 cells at cytotoxicity IC50 by Western blot analysis; assay type: functional, cell-based
A549 [6] = assay: Inhibition of cyclin D1 mRNA expression in human A549 cells expressing Wnt2 after 24 hrs by RT-PCR analysis; assay type: functional, cell-based
[7] = Inhibition of Wnt2/beta-catenin signaling pathway in human A549 cells assessed as inhibition of Tcf/Lef transcriptional activity at cell proliferation IC50 after 24 hrs by dual luciferase reporter gene assay; assay type: cell-based; details: dose or concentration not given here; procedure, shortened: as §1
A549 [8] = assay: Antiproliferative activity against human A549 cells expressing Wnt2 after 72 hrs by MTS assay; assay type: functional, cell-based; details: for IC50: A549, 72 h
Procedure, shortened: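 A549 cells stably transfected with pUSEampWnt2 (G418-selected), grown in RPMI-1640 with 10% FBS at 37 °C, 5% CO2. Seeded at 3 × 10^3 cells/well and allowed to attach ~24 h. Treated with a range of concentrations.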

A549 [9] = assay: Ratio of IC50 for antiproliferative activity against human A549 cells to IC50 for cytotoxicity against human A549 cells; assay type: functional
Procedure, shortened: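 Ratio of two MTS IC50s in A549/Wnt2 cells. Proliferation: 3 × 10^3 cells/well, read at 72 h. Cytotoxicity: 8 × 10^3 cells/well, read 24 h after treatment.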

| IC50 [2] [nM] | IC50 (A549 [8]) [nM] | SMILES | IC50 (A549 [1]) [nM] | inhibition (A549 [3]) | inhibition (A549 [4]) | inhibition (A549 [5]) | inhibition (A549 [6]) | inhibition [7] [%] | inhibition (A549 [8]) | Ratio IC50 (A549 [9]) |
| --- | --- | --- | --- | --- | --- | --- | --- | --- | --- | --- |
|  |  | COc1c(C[C@@H](C)OC(=O)Oc2ccc(O)cc2)c2c3c(C[C@@H](C)OC(=O)c4ccccc4)c(OC)c(=O)c4c(O)cc(OC)c(c5c(OC)cc(O)c(c1=O)c52)c43 [CALPHOSTIN C] | 3200 |  |  |  |  |  |  |  |
| 758 |  | CN(C)CCOc1nc2ccccc2nc1C#Cc1ccccc1 |  |  |  |  |  |  |  |  |
|  |  | CC(C)N(CCOc1nc2cccnc2nc1C#Cc1cccc(F)c1)C(C)C | 2890 | Active | Active | Active | Active | 50 |  |  |
|  | 830 | COc1ccc(C#Cc2nc3ncccc3nc2OCCN(C)C)c(C)c1 | 2950 | Active | Active | Active |  | 30 | Dose-dependent effect |  |
|  |  | COc1cccc(C#Cc2nc3ncccc3nc2OCCCN(C)C)c1 | 280 | Active | Active | Active |  | 30 |  |  |
|  |  | COc1cccc(C#Cc2nc3ncccc3nc2Cl)c1 | 4000 | Active | Active | Active |  | 50 |  |  |
|  | 535 | CN(C)CCOc1nc2cccnc2nc1C#Cc1cccc(F)c1 | 1940 | Active | Active | Active | Active | 30 | Dose-dependent effect |  |
| 120 | 43 | C(#Cc1nc2ncccc2nc1OCCc1ccccn1)c1ccccc1 | 200 | Active | Active | Active | Active | 50 | Dose-dependent effect |  |
|  |  | C(#Cc1nc2ncccc2nc1OCCN1CCCC1)c1ccccc1 | 720 | Active | Active | Active |  | 30 |  |  |
|  |  | COc1cc(C#Cc2nc3ncccc3nc2OCCCN(C)C)cc(OC)c1 | 380 | Active | Active | Active |  | 30 |  |  |
|  |  | Cc1ccc(C#Cc2nc3ncccc3nc2OC(C)CN(C)C)cc1 (stereo unspecified) | 1900 | Active | Active | Active |  | 30 |  |  |
|  |  | CN1CCCC(Oc2nc3cccnc3nc2C#Cc2ccccc2)C1 (stereo unspecified) | 720 | Active | Active | Active |  | 30 |  |  |
|  |  | CN(C)c1cccc(COc2nc3cccnc3nc2C#Cc2ccccc2)c1 | 1720 | Active | Active | Active |  | 30 |  |  |
|  |  | Fc1cccc(C#Cc2nc3ncccc3nc2OCCN2CCCC2)c1 | 2450 | Active | Active | Active |  | 30 |  |  |
|  | 208 | CCN(CC)CCOc1nc2cccnc2nc1C#Cc1ccc(OC)cc1 | 640 | Active | Active | Active | Active | 50 | Dose-dependent effect | 3.07 |
